Experimental data reported in the array DNA melting data of Ke et al. (doi:10.1101/2024.01.08.574731).

Tests used:
[1] = melting temperature; fluorescence melt of hairpins on a sequencing array, two-state fit, raised by 9.35 °C to match UV melts; conditions: sodium 0.088 M
How it was run: (§1)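 Folding enthalpy and melting temperature were estimated with bootstrapped two-state fits and combined across four replicates by inverse-variance weighting, with fitted temperatures raised by 9.35 °C to match UV melts. The data were Cy3 fluorescence of library hairpins, with annealed Cy3 and quencher oligos, on a sequenced MiSeq flow cell in 50 mM Na-HEPES pH 8.0, 25 mM NaCl, imaged in 2.5 °C steps up to 60 °C and normalised to pre-quench Cy3 and control constructs.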

[2] = folding enthalpy; higher = less favourable; fluorescence melt of hairpins on a sequencing array, two-state fit; conditions: sodium 0.088 M
How it was run: as §1

GTATTGCGAAAGCACTAC (((.(((....))).)))
Tm [1]: 39.4 °C | folding enthalpy [2]: -21.5 kcal/mol

GTATTGGCGAAAGCCTAC (((..(((....))))))
Tm [1]: 41.5 °C | folding enthalpy [2]: -3.67 kcal/mol

GTATTGTCGAAAGACTAC (((..(((....))))))
Tm [1]: 28.5 °C | folding enthalpy [2]: -11.4 kcal/mol

GTCAAAGCGAAAGCTGAC (((..(((....))))))
Tm [1]: 48.1 °C | folding enthalpy [2]: -21.2 kcal/mol

GTCAAAGGAAACTTTGGC (.(((((....))))).)
Tm [1]: 44.5 °C | folding enthalpy [2]: -29.9 kcal/mol

GTCAACCGAAAGGTGAC (((.(((....))))))
Tm [1]: 55.7 °C | folding enthalpy [2]: -24.4 kcal/mol

GTCAACGAAAGTTAAGAC ((((((....)))..)))
Tm [1]: 31.3 °C | folding enthalpy [2]: -19.2 kcal/mol

GTCAACGAAAGTTCCGAC ((((((....)))..)))
Tm [1]: 20.9 °C | folding enthalpy [2]: -9.76 kcal/mol

GTCAACGAAAGTTCGAC ((((((....))).)))
Tm [1]: 38.4 °C | folding enthalpy [2]: -25.7 kcal/mol

GTCAACGGAAACGCTGAC ((((.((....)).))))
Tm [1]: 46.4 °C | folding enthalpy [2]: -35.8 kcal/mol

GTCAAGACGAAAGTCGAC (((..(((....))))))
Tm [1]: 43.9 °C | folding enthalpy [2]: -13.7 kcal/mol

GTCAAGCGAAAGCTGGAC (((.(((....))).)))
Tm [1]: 62.4 °C | folding enthalpy [2]: -29.4 kcal/mol

GTCAATCGAAAGATGGAC (((.(((....))).)))
Tm [1]: 49.2 °C | folding enthalpy [2]: -25.5 kcal/mol

GTCAATGAAAATTGAC ((((((....))))))
Tm [1]: 50.8 °C | folding enthalpy [2]: -31.7 kcal/mol

GTCACACCGAAAGGTGAC (((..(((....))))))
Tm [1]: 41.1 °C | folding enthalpy [2]: -10.9 kcal/mol

GTCACACGAAAGTGCGAC (((.(((....))).)))
Tm [1]: 55.6 °C | folding enthalpy [2]: -35.4 kcal/mol

GTCACAGAAATGTGAC ((((((....))))))
Tm [1]: 56.8 °C | folding enthalpy [2]: -35.2 kcal/mol

GTCACAGGAAACCGTGAC (((((.(....).)))))
Tm [1]: 49.1 °C | folding enthalpy [2]: -30.3 kcal/mol

GTCACAGGAAACTATGAC ((((.((....)).))))
Tm [1]: 32 °C | folding enthalpy [2]: -20.1 kcal/mol

GTCACAGGAAACTGTGGC (.(((((....))))).)
Tm [1]: 52.5 °C | folding enthalpy [2]: -32.8 kcal/mol

GTCACCGAAAGGTTGGAC ((((((....)))..)))
Tm [1]: 31.1 °C | folding enthalpy [2]: -14.8 kcal/mol

GTCACCGCGAAAGCGGAC (((..(((....))))))
Tm [1]: 26.5 °C | folding enthalpy [2]: -5.92 kcal/mol

GTCACCGGAAACGACGAC (((..((....))..)))
Tm [1]: 31.1 °C | folding enthalpy [2]: -24.7 kcal/mol

GTCACCGGAAACGATGAC ((((.((....)).))))
Tm [1]: 45.9 °C | folding enthalpy [2]: -33.5 kcal/mol

GTCACCGGAAACGGCGAC (((.(((....))).)))
Tm [1]: 54.5 °C | folding enthalpy [2]: -40.6 kcal/mol

GTCACGGGAAACCACGAC (((..((....))..)))
Tm [1]: 34.9 °C | folding enthalpy [2]: -23.6 kcal/mol

GTCACTCGAAAGAGAGAC (((.(((....))).)))
Tm [1]: 50.5 °C | folding enthalpy [2]: -35.4 kcal/mol

GTCAGACGAAAGTCAGAC (((.(((....))).)))
Tm [1]: 53.6 °C | folding enthalpy [2]: -31.5 kcal/mol

GTCAGCCGAAAGGCCGAC (((.(((....))).)))
Tm [1]: 55.8 °C | folding enthalpy [2]: -21.4 kcal/mol

GTCAGCCGAAAGGCGAC (((.(((....))))))
Tm [1]: 61.5 °C | folding enthalpy [2]: -15 kcal/mol

GTCAGCGAAAGCTAGGAC ((((((....)))..)))
Tm [1]: 40 °C | folding enthalpy [2]: -14.1 kcal/mol

GTCAGGCCGAAAGGCGAC (((..(((....))))))
Tm [1]: 46.9 °C | folding enthalpy [2]: -18 kcal/mol

GTCAGGCGAAAGCCCGAC (((.(((....))).)))
Tm [1]: 48.8 °C | folding enthalpy [2]: -23.2 kcal/mol

GTCAGGGGAAACCTTGAC ((((.((....)).))))
Tm [1]: 47.2 °C | folding enthalpy [2]: -28.1 kcal/mol

GTCAGTCCGAAAGGAGAC (((..(((....))))))
Tm [1]: 33.2 °C | folding enthalpy [2]: -15.6 kcal/mol

GTCAGTCGAAAGACAGAC (((.(((....))).)))
Tm [1]: 51 °C | folding enthalpy [2]: -39.4 kcal/mol

GTCAGTCGAAAGACGGAC (((.(((....))).)))
Tm [1]: 56.2 °C | folding enthalpy [2]: -33.3 kcal/mol

GTCAGTGGAAACACCGAC (((.(((....))).)))
Tm [1]: 40.4 °C | folding enthalpy [2]: -26.9 kcal/mol

GTCATAGCGAAAGCTGAC (((..(((....))))))
Tm [1]: 46.6 °C | folding enthalpy [2]: -22.8 kcal/mol

GTCATCCGAAAGGACGAC (((.(((....))).)))
Tm [1]: 49.3 °C | folding enthalpy [2]: -36.4 kcal/mol

GTCATCGAAAGATCTGAC ((((((....)))..)))
Tm [1]: 23.8 °C | folding enthalpy [2]: -10.9 kcal/mol

GTCATCGAAAGATGAC ((((((....))))))
Tm [1]: 66.2 °C | folding enthalpy [2]: -31.2 kcal/mol

GTCATCGAAAGATGGAC ((((((....))).)))
Tm [1]: 43.9 °C | folding enthalpy [2]: -17.6 kcal/mol

GTCATCGAAAGATTGAC ((((((....))).)))
Tm [1]: 40.7 °C | folding enthalpy [2]: -26.9 kcal/mol

GTCATGAAAATGAC (((((....)))))
Tm [1]: 50.1 °C | folding enthalpy [2]: -27.1 kcal/mol

GTCATGCGAAAGCAAGAC (((.(((....))).)))
Tm [1]: 52.4 °C | folding enthalpy [2]: -29.6 kcal/mol

GTCATGGGAAACTATGAC (((((.(....).)))))
Tm [1]: 45 °C | folding enthalpy [2]: -29.1 kcal/mol

GTCATTGCGAAAGCAGAC (((..(((....))))))
Tm [1]: 33 °C | folding enthalpy [2]: -14.5 kcal/mol

GTCATTGGAAACAATGAC (((((((....)))))))
Tm [1]: 58.3 °C | folding enthalpy [2]: -41.8 kcal/mol

GTCCAAGAAATTGGAC ((((((....))))))
Tm [1]: 53 °C | folding enthalpy [2]: -26.5 kcal/mol

GTCCAAGGAAACTTGAAC ((.((((....)))).))
Tm [1]: 29.2 °C | folding enthalpy [2]: -16.9 kcal/mol

GTCCAATCGAAAGATGAC (((..(((....))))))
Tm [1]: 29.1 °C | folding enthalpy [2]: -13.9 kcal/mol

GTCCACGAAAGTGAAGAC ((((((....)))..)))
Tm [1]: 40.4 °C | folding enthalpy [2]: -23.1 kcal/mol

GTCCACGAAAGTGAGGAC ((((((....)))..)))
Tm [1]: 46.4 °C | folding enthalpy [2]: -21.9 kcal/mol

GTCCACGAAAGTGCCGAC ((((((....)))..)))
Tm [1]: 31.5 °C | folding enthalpy [2]: -12.8 kcal/mol

GTCCACGAAAGTGGGAC ((((((....))).)))
Tm [1]: 58.3 °C | folding enthalpy [2]: -13.6 kcal/mol

GTCCACGAAAGTGGGGAC ((((((....)))..)))
Tm [1]: 46.4 °C | folding enthalpy [2]: -10.4 kcal/mol

GTCCACGAAAGTGTTGAC ((((((....)))..)))
Tm [1]: 31.6 °C | folding enthalpy [2]: -17 kcal/mol

GTCCACTCGAAAGAGGAC (((..(((....))))))
Tm [1]: 37.4 °C | folding enthalpy [2]: -23 kcal/mol

GTCCAGAAATGGAC (((((....)))))
Tm [1]: 52.9 °C | folding enthalpy [2]: -24.8 kcal/mol

GTCCAGCCGAAAGGCGAC (((..(((....))))))
Tm [1]: 40.6 °C | folding enthalpy [2]: -9.75 kcal/mol

GTCCAGCGAAAGCTAGAC (((.(((....))).)))
Tm [1]: 46.4 °C | folding enthalpy [2]: -22.1 kcal/mol

GTCCAGCGAAAGCTCGAC (((.(((....))).)))
Tm [1]: 43.2 °C | folding enthalpy [2]: -20.7 kcal/mol

GTCCAGCGAAAGCTTGAC (((.(((....))).)))
Tm [1]: 49.1 °C | folding enthalpy [2]: -26.2 kcal/mol

GTCCAGGGAAACCTGAAC ((.((((....)))).))
Tm [1]: 35.9 °C | folding enthalpy [2]: -19.5 kcal/mol

GTCCAGGGAAACCTGGAC (((((((....)))))))
Tm [1]: 68.6 °C | folding enthalpy [2]: -33.6 kcal/mol

GTCCATGGAAACATGGAC (((((((....)))))))
Tm [1]: 63.6 °C | folding enthalpy [2]: -41.8 kcal/mol

GTCCCAGAAATGGGAC ((((((....))))))
Tm [1]: 64.3 °C | folding enthalpy [2]: -33.7 kcal/mol

GTCCCAGGAAACCGGGAC (((((.(....).)))))
Tm [1]: 53.2 °C | folding enthalpy [2]: -34.8 kcal/mol

GTCCCAGGAAACTGGGGC (.(((((....))))).)
Tm [1]: 57.5 °C | folding enthalpy [2]: -40.6 kcal/mol

GTCCCCGAAAGGGAAGAC ((((((....)))..)))
Tm [1]: 44.5 °C | folding enthalpy [2]: -13.5 kcal/mol

GTCCCCGAAAGGGCAGAC ((((((....)))..)))
Tm [1]: 36.7 °C | folding enthalpy [2]: -13 kcal/mol

GTCCCCGAAAGGGTCGAC ((((((....)))..)))
Tm [1]: 35.4 °C | folding enthalpy [2]: -13.6 kcal/mol

GTCCGAGAAATCGGAC ((((((....))))))
Tm [1]: 65.9 °C | folding enthalpy [2]: -34.5 kcal/mol

GTCCGAGGAAACTCGAAC ((.((((....)))).))
Tm [1]: 41.3 °C | folding enthalpy [2]: -21.3 kcal/mol

GTCCGAGGAAACTTGGGC (.((.((....)).)).)
Tm [1]: 41 °C | folding enthalpy [2]: -27.9 kcal/mol

GTCCGCGAAAGCGCGAC ((((((....))).)))
Tm [1]: 56.9 °C | folding enthalpy [2]: -20.7 kcal/mol

GTCCGCGAAAGCGCTGAC ((((((....)))..)))
Tm [1]: 38.2 °C | folding enthalpy [2]: -10.6 kcal/mol

GTCCGCTCGAAAGAGGAC (((..(((....))))))
Tm [1]: 47.4 °C | folding enthalpy [2]: -29 kcal/mol

GTCCGGCGAAAGCCCGAC (((.(((....))).)))
Tm [1]: 45.2 °C | folding enthalpy [2]: -20.1 kcal/mol

GTCCGGCGAAAGCCTGAC (((.(((....))).)))
Tm [1]: 51.8 °C | folding enthalpy [2]: -20.9 kcal/mol

GTCCGGGGAAACCTGGGC (.((.((....)).)).)
Tm [1]: 48.3 °C | folding enthalpy [2]: -29.8 kcal/mol

GTCCGGGGAAACTCGGAC (((((.(....).)))))
Tm [1]: 58.9 °C | folding enthalpy [2]: -40.9 kcal/mol

GTCCGGGGAAACTCGGGC (.(((.(....).))).)
Tm [1]: 47.8 °C | folding enthalpy [2]: -21.4 kcal/mol

GTCCGTCGAAAGACCGAC (((.(((....))).)))
Tm [1]: 42.8 °C | folding enthalpy [2]: -21.5 kcal/mol

GTCCGTCGAAAGACTGAC (((.(((....))).)))
Tm [1]: 47.8 °C | folding enthalpy [2]: -28.3 kcal/mol

GTCCGTGGAAACGTGGAC ((((..(....)..))))
Tm [1]: 45.4 °C | folding enthalpy [2]: -21.5 kcal/mol

GTCCTACGAAAGTAAGAC (((.(((....))).)))
Tm [1]: 37 °C | folding enthalpy [2]: -27.3 kcal/mol

GTCCTAGGAAACCAGGAC (((((.(....).)))))
Tm [1]: 45.3 °C | folding enthalpy [2]: -28.6 kcal/mol

GTCCTCACGAAAGTGGAC (((..(((....))))))
Tm [1]: 43 °C | folding enthalpy [2]: -17.2 kcal/mol

GTCCTCCGAAAGGAGAC (((.(((....))))))
Tm [1]: 47.5 °C | folding enthalpy [2]: -15.9 kcal/mol
